About 440 (0.2%) of roughly 220,000 compounds were called active. The sample as a whole holds a higher share of actives than the screen did. Unmarked numbers belong to inactive results.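 The calls were made as follows: active = inhibition above the campaign mean of all tested compounds plus 3 SD (cut at about 14% in these data); inactive = the rest.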

This experiment deals with Serine hydrolase RBBP9 (Homo sapiens) (UniProt O75884). The experiment is described as follows: blockers of RBBP9 serine hydrolase labeling – biochemical, fluorescence polarization, FP-Rh probe, HTS, primary screen (AID 1515).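 Also: plate controls were DMSO wells with RBBP9 for no effect and wells lacking RBBP9 protein for full effect.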 Conditions: recombinant RBBP9, FP-Rh probe fluorescence polarization; at 7.94 µM; stronger effect = higher value. Summed up: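 Material: RBBP9 protein. Amount: RBBP9 at 2.5 µM in dispensed solution, before mixing. Schedule: 30 min then 45 min, 25 °C. Medium: Tris buffer pH 8.0, NaCl, Pluronic. Measured by: fluorescence polarization. Measure: percent inhibition from mP, scaled between DMSO and no-protein wells. Replication: one well per compound.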
Chain of Serine hydrolase RBBP9 (Homo sapiens) (O75884 whole entry, looked up): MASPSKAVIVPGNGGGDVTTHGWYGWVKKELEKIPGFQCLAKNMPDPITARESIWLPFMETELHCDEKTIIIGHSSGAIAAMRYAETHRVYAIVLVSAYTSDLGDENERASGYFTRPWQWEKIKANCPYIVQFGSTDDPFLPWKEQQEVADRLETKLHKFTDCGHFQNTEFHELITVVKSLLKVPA
A general note: Fluorescence polarisation rises when a labelled molecule tumbles more slowly, as on binding a larger partner.
As a reminder, the inhibition is the drop in the measured response relative to a control, in per cent. Turning to `COc1ccc(C(=O)CSc2nnc(-c3ccco3)o2)cc1`, the inhibition was -6.2%.
Then `Cc1ccnc(N2C(=O)c3ccccc3C2Nc2ccc3c(c2)OCCO3)c1` (stereo not drawn), with 5.23%; and `Oc1c(C(c2cccs2)N2CCN(c3ccc(F)cc3)CC2)sc2ncnn12` (stereo not drawn), with -6.82%; and `O=C(C1CCCO1)N1CCN(C(=S)Nc2cccc(Cl)c2)CC1` (stereo not drawn), with -9.39%.
Then `C/C(=N/Nc1nc(-c2ccccc2)c(CC(=O)O)s1)c1ccccc1`, with 17% (active).
Then `CC(C)(C)C1CCC(OC(=O)CCC(=O)Nc2ccccc2)CC1` (stereo not drawn), with -0.76%.
`Brc1ccc(-c2n(-c3ccccn3)c3ccccc3[n+]2-c2ccccn2)cc1`: the inhibition is 0.06%.
Then `COc1cc(/C=C2/C(=O)ON=C2C)ccc1OCc1cccc(F)c1`, with -10.5%.
`COC(=O)c1cc(NC2c3ccccc3C(=O)N2c2ccc(Cl)cn2)cc(C(=O)OC)c1` (stereo not drawn): the inhibition is 2.1%.
The figure for `CCOC(=O)c1sc(=NC(=O)/C=C/c2cccs2)n(C)c1C` is -10.7%; for `CCn1c(CNC(=O)c2ccccc2)nnc1SCC(=O)N1CCN(c2ccccc2)CC1` it is -8.71%.
Then `CSc1ccccc1NC(=O)CN(C)CC(=O)Nc1ccc(Cl)cc1[N+](=O)[O-]`, with 6.47%.
The figure for `CCOC(=O)C1=C(CC)OC(N)=C(C#N)C1c1ccc(F)cc1F` (stereo not drawn) is -1.24%.
Turning to `Cc1nc(SCC(=O)N2CC(=O)Nc3ccccc32)c2c(C)c(C)sc2n1`, the inhibition was -7.82%.
The figure for `COC(=O)CC(=O)N1CCN(c2ccc(Cl)c(Cl)c2)CC1` is 0.17%.
The figure for `Cc1ccc(S(=O)(=O)N(C)C)cc1NC(=O)c1n[nH]c(=O)c2ccccc12` is 1.59%; for `COC(=O)c1ccc(C2C3=C(Nc4nnnn42)c2ccccc2OC3)cc1` (stereo not drawn) it is -9.06%.
`Cc1ccc(-c2cc(C(F)(F)F)n3nc(C(=O)N4CCCC4)cc3n2)cc1`: the inhibition is -1.99%.
Then `Cc1cc(C(=O)OCC(=O)Nc2nnc(C(C)C)s2)c2ccccc2n1`, with -5.01%; and `O=C(c1ccc(F)cc1)N1CCC(n2nnc3ccccc32)CC1`, with 1.82%; and `Oc1cccc2ccc(/C=C/c3ccc(Br)s3)nc12`, with -6.67%.
Turning to `COc1cc2c(cc1OC)CC1(CCCCC1)N=C2`, the inhibition was -7.64%.
As to `Cc1cc(/C=C(/C#N)C(=O)Nc2ccc(Cl)cc2)c(C)n1-c1cccnc1`, the inhibition is -4.94%.
Then `COc1ccc(N2C(=O)C3CCCN3C2c2cccc(OC)c2)cc1` (stereo not drawn), with -6.79%.
Then `Cc1cc(CO)nn1-c1ccc([N+](=O)[O-])cc1`, with -1.67%; and `Cc1ccc(-c2cc(C(=O)NCC3CCCO3)c3ccccc3n2)o1` (stereo not drawn), with -0.54%.
Then `O=C(NNC1CC(=O)N(c2cccc(Cl)c2)C1=O)c1cccnc1` (stereo not drawn), with -9.81%; and `CCN(CC)C(=O)N1CCN(C(=O)c2ccc(C)cn2)CC1`, with 18.9% (active).
On to `COc1ccc(NS(=O)(=O)c2cc(NC(=O)CC(=O)c3ccc([N+](=O)[O-])cc3)ccc2C)cc1`, for which the inhibition was 28.9% (active).
For `Cc1ccc(C(=O)COC(=O)CCN2C(=O)C3C4CC(C(Br)C4Br)C3C2=O)cc1` (stereo not drawn), the inhibition was -2.32%.
The figure for `COc1ccccc1N1CCN(CC(=O)NCCc2ccc(S(N)(=O)=O)cc2)CC1` is 0.48%; for `COc1ccccc1NC(=O)C1=C(C)NC(=O)NC1c1ccc(C)s1` (stereo not drawn) it is -5.66%; for `COc1ccc(/C=C(\C#N)C(=O)ONC2=NCCCCC2)cc1` it is -9.38%.
As to `O=C(NCc1cccs1)C(=O)NCC1OCCCN1S(=O)(=O)c1ccc(F)cc1` (stereo not drawn), the inhibition was -5.51%.
For the compound `CCOc1ccccc1N(CC(=O)NC1CCCCC1)C(=O)CCCC(=O)Nc1ccccn1`, the inhibition was -3.56%.
For `COC(=O)c1cccc(NS(C)(=O)=O)c1`, the inhibition was 2.15%.
The figure for `O=C(NCc1ccccn1)c1ccc2nc(-c3ccco3)c(-c3ccco3)nc2c1` is -0.69%; for `C=CCn1c(COc2ccccc2F)nnc1SCC(=O)N1CC(=O)Nc2ccccc21` it is -3.31%.
As to `COc1cccc(NCCC(=O)c2cccc([N+](=O)[O-])c2)c1`, the inhibition is -8.98%.
Then `COc1ccc(C(C[N+](=O)[O-])n2nc(C)cc2C)cc1` (stereo not drawn), with -13.8%; and `CC(NCc1nc2ccccc2n1C)C12CC3CC(CC(C3)C1)C2` (stereo not drawn), with 1.94%; and `O=c1nc(N/N=C/c2ccco2)cn[nH]1`, with -3.99%.
The figure for `CC(C)n1c(=S)[nH]c2cc(C(F)(F)F)ccc21` is -5.5%; for `Cn1sc(=O)c2cc(S(=O)(=O)NC3CC3)ccc21` it is 33.3% (active).
The figure for `COc1cccc(-c2nn(-c3ccccc3)cc2/C=C(\C#N)C(=O)NCCCn2ccnc2)c1` is -15%; for `CC(C)c1ccc(Nc2nnc(SCC(=O)c3nnc(-c4ccccc4)o3)s2)cc1` it is -10.9%; for `CCCc1nc2oc3c(OCC)ncnc3c2c2c1COC(C)(C)C2` it is -0.01%.
Turning to `CCNC(=S)N1CCC(c2nc3cc(C)c(C)cc3[nH]2)CC1`, the inhibition is -6.72%.
Then `CCC(=O)N1CCCc2ccccc21`, with 16.1% (active).
As to `O=C1/C(=C\c2cccnc2)CN(Cc2ccccc2)C/C1=C\c1cccnc1`, the inhibition was -6.31%.
Then `CC(C)Oc1ccc(CCC(=O)NNC(=S)NCc2ccccc2)cc1`, with -2.85%.
Then `Cc1ccc(CN2CCN(Cc3ccccc3-c3ccco3)CC2CCO)o1` (stereo not drawn), with -3.63%.
The figure for `COC(=O)COc1ccc(C2NC(=O)NC(C)=C2C(=O)NCc2ccccc2)cc1OC` (stereo not drawn) is -2.89%.
As for `O=c1[nH]n(-c2ccc([N+](=O)[O-])cc2)c(=O)c2ccccc12`, the inhibition was 15.9% (active).
With `COc1ccc(OC)c(NC(=S)N2CCc3ccccc3C2)c1`, the inhibition was 1.81%.
The figure for `CC(OC(=O)c1ccc(NS(=O)(=O)c2ccc3[nH]c(=O)[nH]c3c2)cc1)C(=O)Nc1cccc(Cl)c1Cl` (stereo not drawn) is -24.3%; for `CC1(C)CC(=O)C2=C(C1)N=C1SCCC(=O)N1C2c1ccc(C(F)(F)F)cc1` (stereo not drawn) it is -1.93%.
The figure for `O=C(NCC1CCCO1)C1CCN(C2CCN(C(=O)C3CCCCC3)CC2)CC1` (stereo not drawn) is -1.77%.
`CCN1CCc2nc(NC(=O)c3cc(F)c(F)cc3Cl)sc2C1`: the inhibition was -0.19%.
As to `Cc1ccc(Sc2ccncc2S(N)(=O)=O)cc1`, the inhibition was -3.25%.
Regarding `Cc1cccc(C)c1NC(=O)C1CCCN1C(=O)OC(C)(C)C` (stereo not drawn), the inhibition was -5.32%.
Regarding `COc1ccc2c(c1)C(C)=CC(C)(C)N2C(=O)CNCc1ccc2c(c1)OCO2`, the inhibition is 0.21%.
The figure for `COc1ccc(N2C(=O)C3CCCN3C2c2cc(OC)c(OC)cc2OC)cc1` (stereo not drawn) is 14.8% (active); for `CCOC(=O)CCCNC(=O)COC(=O)/C=C/c1ccc2c(c1)OCO2` it is 6.07%.
For the compound `CCOc1ccc2nc(NCCNC(=O)C(C)(C)C)c(C)cc2c1`, the inhibition was -3.3%.
The figure for `Nn1c(Cc2cccc3ccccc23)nnc1SCC(=O)N1CC(=O)Nc2ccccc21` is 15.1% (active).
Then `CCN(CC)C(=O)Oc1ccc(OC(=O)N(CC)CC)cc1`, with 3.51%.
Consider `CN1CCN(C(c2cc3cc4c(cc3[nH]c2=O)OCCO4)c2nnnn2C2CCCC2)CC1` (stereo not drawn), for which the inhibition is -9.4%.
The figure for `CC(C)c1ccc2c(c1)c(SC(C)(C)C)c(CC(C)(C)C(=O)O)n2Cc1ccc(Cl)cc1` is 5.23%; for `Cc1onc(-c2ccccc2Cl)c1C(=O)OCC(=O)c1ccccc1` it is -7.59%; for `CN1CCNC(=O)C1CC(=O)N1CC=C(c2ccc(F)cc2)CC1` (stereo not drawn) it is 1.72%.
The figure for `Cc1ccc(C)c(S(=O)(=O)N2CCN(CC(=O)Nc3ccc([N+](=O)[O-])cc3)CC2)c1` is -5.91%.
The figure for `Cc1cc([N+](=O)[O-])nn1Cc1ccc(F)cc1` is 16.8% (active).
For `O=[N+]([O-])c1c(NCCO)cc(Sc2nc3ccccc3s2)c2nonc12`, the inhibition was 16.6% (active).
Then `C=CCN(CC=C)CCOc1ccccc1[N+](=O)[O-]`, with -6.95%; and `O=C(O)c1ccccc1-c1ccccc1C(=O)Nc1nccs1`, with -2.01%.
Regarding `COc1ccc(CCNC(=O)C(=O)Nc2ccc3nc4n(c(=O)c3c2)CCCCC4)cc1OC`, the inhibition was 6.2%.
Then `COc1ccc(NC(C)=O)cc1NC(=O)CN1CCN(C2c3ccccc3-c3ccccc32)CC1`, with -0.61%; and `CCN1C(=O)/C(=C\N2CCOCC2)SC1=S`, with -5.07%; and `CCOc1ccc(N2C(=O)CN(c3cccc4ccccc34)C2=S)cc1`, with -4%.
Then `Oc1ccc(N=Cc2sc3ccccc3c2Cl)cc1`, with 15.9% (active); and `Cc1cccc(C)c1Nc1c(-c2ccccc2O)nc2ncccn12`, with 4.64%; and `C#CCOCCOCCOCCNc1nc(N2CCN(C(=O)[C@H](C(C)C)n3cc(CCO)nn3)CC2)nc(N2CCN(C(=O)[C@H](C(C)C)n3cc(CCO)nn3)CC2)n1`, with -3.79%.
For the compound `CC(=O)Nc1nc(C)c(-c2csc(Nc3ccc(S(N)(=O)=O)cc3)n2)s1`, the inhibition is -4.68%.
For `CC(C)(C)Nc1c(N)c(=O)oc2ccccc12`, the inhibition is -7.21%.
The figure for `O=c1[nH]c2cccnc2n1-c1ccc([N+](=O)[O-])cc1` is 4.37%; for `CCC(=O)Nc1c(C)n[nH]c1C` it is -4.5%; for `Cc1ccc(C(=O)N2CCN(S(=O)(=O)N3CCOCC3)CC2)cc1` it is 0.85%.
Then `CCOC(=O)C1=C(N)N2C(=O)C(C)SC2=C(C(=O)OCC)C1c1cc(OC)c(OC)c(OC)c1` (stereo not drawn), with 4.66%; and `COc1cccc(N(Cc2nnc3n2CCCCC3)C(=O)Nc2ccccc2F)c1`, with -3.77%.
Then `COc1ccc(N2C(=O)C3CCCN3C2c2cccs2)cc1` (stereo not drawn), with -3.07%; and `CCC(CC)c1nnc(NC(=O)/C=C/c2ccco2)s1`, with -5.03%.
In the case of `Cc1ccnc(-n2sc3ccccc3c2=O)n1`, the inhibition was 43.2% (active).
On to `O=C(c1c(Cl)cccc1Cl)N1CCN(c2cccc3[nH]ccc23)CC1`, for which the inhibition was -7.2%.
On to `CC1CCN(C2=NC(=O)/C(=C/c3cn[nH]c3-c3ccccc3)S2)CC1`, for which the inhibition was -1.8%.
The figure for `COC(=O)c1ccccc1NC(=O)Cc1ccccc1OC` is 6.78%; for `Cc1ccc(S(=O)(=O)/N=C(\CN2CCOCC2)N2CCOCC2)cc1` it is 5.6%.
For the compound `Cc1ccccc1C(=O)Nc1ccc(N2CCCCCC2)cc1`, the inhibition is -6.04%.

The record behind these values is PubChem BioAssay AID1515 (The Scripps Research Institute Molecular Screening Center, 2009).
